KCNK3 inh – human KCNK3 channel inhibition, primary screen | O14649 | CHO-KCNK3 thallium flux, FluxOR fluorescence; active compounds read low | B-score at 10 µM | 340,000 tested, 0.84% active | AID 602410;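 active = B-score under library mean minus 4 SD, starting fluorescence ratio at most library mean plus 5 SD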;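 also: more negative B-score means stronger inhibition of thallium flux through KCNK3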
Kir21 block – inhibitors of mouse Kir2.1 inward-rectifier potassium channel; B-score at 10 µM; P35561; HEK293-Kir2.1, FluxOR thallium flux fluorescence; active compounds read low; 310,000 tested, 0.85% active;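 active = fluorescence ratio B-score at or below minus 3 SD of library scores, with starting-brightness B-score within 2 SD, cut at about -4.2 in these data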;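 also: channel flux triggered by added potassium and thallium sulfate stimulus; B-score of peak minus minimum fluorescence over baseline after thallium stimulus; more negative B-score means stronger Kir2.1 block with less thallium influx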
hERG rescue – shields human hERG channel from block by proarrhythmic agents | Q12809 | CHO-hERG, FluxOR thallium flux, dofetilide IC70 present | activation (rescue from dofetilide block), less the hit threshold, % at 10 µM | 310,000 tested, 0.51% active;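 active = activation above the mean of controls blocked by dofetilide plus 5 SD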;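 also: thallium influx through hERG after potassium depolarization seen as dye fluorescence rise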
KCNQ1 inh – inhibitors of human KCNQ1 potassium channel; 310,000 tested, 1.3% active; B-score at 10 µM; CHO-K1 KCNQ1, FluxOR thallium flux fluorescence; active compounds read high;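 active = compounds whose thallium flux B-score, printed positive for inhibition, exceeds three library SD while starting fluorescence stays within three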;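 also: channel opened by potassium depolarization with thallium stimulus after 20 min compound exposure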
KCNQ1 pot – potentiators or activators of human KCNQ1 potassium channel; AID 2648; P51787; 310,000 tested, 0.35% active; B-score at 10 µM; CHO-K1 KCNQ1, thallium flux FluxOR fluorescence; active compounds read high;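 active = fluorescence ratio B-score, a plate-corrected score, at least three library SD, with initial intensity B-score within 5 SD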
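Test system: CHO-K1 cells stably expressing KCNQ1 / Medium: assay buffer / Also added: depolarizing K+/Tl+ stimulus, K2SO4 and Tl2SO4 each 12.5 mM in 5x stock / Incubation: 90 min dye loading and 20 min compound exposure, both at room temperature / Signal: thallium influx via FluxOR fluorescence, kinetic imaging / Evaluation: B score of baseline-normalized fluorescence ratio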
KCNK9 inh – human KCNK9 channel inhibition; Q9NPC2; HEK293 KCNK9, FluxOR thallium flux fluorescence; active compounds read low; B-score at 10 µM; 310,000 tested, 1.2% active;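 active = ratio B-score over 3 SD below the library mean, with starting fluorescence within 5 SD of its mean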;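 also: negative B-score means less thallium flux so channel inhibition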
Target sequence (Q9NPC2 whole entry, looked up): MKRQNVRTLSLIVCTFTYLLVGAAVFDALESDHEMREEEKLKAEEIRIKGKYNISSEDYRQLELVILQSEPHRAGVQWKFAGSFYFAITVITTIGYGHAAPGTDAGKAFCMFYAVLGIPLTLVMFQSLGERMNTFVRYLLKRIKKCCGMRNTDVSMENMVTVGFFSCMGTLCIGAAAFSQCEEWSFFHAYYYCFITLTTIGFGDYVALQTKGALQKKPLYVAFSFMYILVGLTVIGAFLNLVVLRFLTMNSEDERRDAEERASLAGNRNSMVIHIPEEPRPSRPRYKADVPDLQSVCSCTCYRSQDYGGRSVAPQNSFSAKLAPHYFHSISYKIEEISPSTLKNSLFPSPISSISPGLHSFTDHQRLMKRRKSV
KCNK9 inh conf – human KCNK9 inhibitor confirmation; AID 492992; inhibition, % at 10 µM; shares compounds with KCNK9 inh; HEK293 KCNK9 cells, FluxOR thallium flux fluorescence; 4,900 tested, 43% active;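 active = thallium signal inhibited by more than 5 SD of the compound-free buffer control wells, on both duplicate plates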;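 also: 0% = assay buffer control wells without compound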
Kir21 sel – selectivity of KCNK9 modulators against mouse Kir2.1; AID 492993; Kir2.1 cells, FluxOR thallium flux fluorescence; shares compounds with KCNK9 inh; inhibition, % at 10 µM; 4,900 tested, 4% active;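 active = thallium signal drop more than 5 SD beyond the mean of the no-compound control wells, seen in both duplicate plates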;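 also: signal is fluorescence rise after thallium addition divided by baseline fluorescence; plate controls were assay buffer only for no effect and full block by chlorpromazine control for full effect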
HEK293 Tl ctr – non-induced cell nonspecific activity of KCNK9 modulators | 4,900 tested, 40% active | inhibition, % at 10 µM | non-induced KCNK9-HEK293, FluxOR thallium flux | shares compounds with KCNK9 inh;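 active = thallium signal drop beyond 5 SD of the untreated control mean, on both duplicate plates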;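 also: plate controls were buffer only IC0 wells for no effect and SID17386958 at its maximal inhibitory level for full effect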
The depositor's hits bear a star; i = inactive; x = not tested or not shown; ! = a repeat was not active. This is a sample that favours compounds with a hit; in the whole collection about 3.8% have one here.

SMILES	KCNK3 inh	Kir21 block	hERG rescue	KCNQ1 inh	KCNQ1 pot	KCNK9 inh	KCNK9 inh conf	Kir21 sel	HEK293 Tl ctr
Cc1c[nH]c(=O)c([N+](=O)[O-])c1	i	-0.54	-7.6	i	i	i	x	x	x
CN(C)C(CNC(=O)C1CCN(C(=O)/C=C/c2ccccc2)CC1)c1ccccc1 (centres undefined)	i	0.56	-4.5	i	i	i	x	x	x
COc1ccc(Cl)cc1NC(=O)CN(C)C(=O)Cc1ccc(-c2ccccc2)cc1	i	x	x	x	x	x	x	x	x
O=C(CN(C(=O)c1cccc([N+](=O)[O-])c1)C1CCCCC1)Nc1ccc(Cl)c([N+](=O)[O-])c1	i	2.01	-4.4	i	i	i	x	x	x
CCN(c1ccccc1)c1ncnc2c1cnn2-c1ccccc1	i	1.78	-22.9	i	i	i	i	i	i
Cc1cc(OCCN2CCC(Cc3ccccc3)CC2)ccc1[N+](=O)[O-]	i	-2.91	-12.8	i	i	i	i	i	i
N#Cc1c(N2CCN(C(=O)c3ccccc3)CC2)nc(-c2ccccc2)c2c1CCCC2	i	1.26	-6.6	i	i	i	i	i	i
N#CC(C#N)=C1C=CC=CN1/C(=C\c1ccco1)C(=O)c1ccc(Br)cc1	i	x	x	x	x	x	x	x	x
COc1ccc(CNC(=O)CNS(=O)(=O)c2cccs2)cc1	i	0.03	-5.7	i	i	i	x	x	x
O=C(CCc1nnc2ccc(NCc3ccccc3)nn12)NC1CCCCC1	i	-0.01	-7.9	i	i	i	x	x	x
COc1ccc(N/C(C)=C/C(=O)c2ccccc2)cc1	i	1.06	-2.1	i	i	i	x	x	x
CC(/C=C1\SC(=S)N(C(C(=O)O)C(C)C)C1=O)=C\c1ccccc1 (centres undefined)	i	2.44	-14.7	i	i	i	i	i	i
Cc1nn(S(=O)(=O)c2ccc(F)cc2)c(C)c1S(=O)(=O)N1CCCCC1	i	0.13	-6.4	i	i	i	x	x	x
CC(=O)NCc1ccc(C(=O)O)cc1	i	0.68	-13.9	i	i	i	x	x	x
CN(C)C(=O)CN1C(=O)C2CC=C(Cl)CC2C1=O (centres undefined)	i	0.69	-10.0	i	i	i	x	x	x
COC1CCCCC1Nc1cccc(SC)c1 (centres undefined)	i	-0.28	-1.8	i	i	i	i	i	i
Cc1ccc(C)c(CSc2nnc(-c3cccs3)n2Cc2ccco2)c1	i	-5.05*	-12.6	i	i	-12*	36.0%*	61.0%*	42.5%*
CCOc1cc(/C=C2/SC(=S)N(C)C2=O)ccc1Oc1ccc([N+](=O)[O-])cc1[N+](=O)[O-]	x	-0.08	-7.8	i	i	i	x	x	x
CCN(CC)c1ccc(CNc2ccc(Br)cn2)cc1	i	0.85	-6.7	i	i	i	i	i	i
O=C(Oc1cc(Cl)cc(Cl)c1)c1cnc2n(c1=O)CCS2	i	-0.25	-10.5	i	i	i	x	x	x
CC(=O)c1cccc(OCC(O)CN2CCN(C(=O)c3ccco3)CC2)c1 (centres undefined)	i	-0.02	-6.4	i	i	i	x	x	x
Cc1ccc(CN2CCN(/N=C/c3cccn3C)CC2)c(C)c1	i	0.02	-12.1	i	i	i	x	x	x
Cc1[nH]n(-c2ccccc2)c(=O)c1Sc1ccc(Cl)cc1	i	0.61	-12.2	i	i	i	x	x	x
CCCn1c(=O)c2sccc2n2c(CCCC(=O)NC3CCN(Cc4ccccc4)CC3)nnc12	i	-0.32	-4.1	i	i	i	x	x	x
CCOC(=O)c1ccc(-n2c(C)nc3c(cnn3-c3ccccc3Cl)c2=O)cc1	i	1.19	-16.5	i	i	i	i	i	i
SMILES	KCNK3 inh	Kir21 block	hERG rescue	KCNQ1 inh	KCNQ1 pot	KCNK9 inh	KCNK9 inh conf	Kir21 sel	HEK293 Tl ctr
COc1ccccc1NC(=O)NC1(C(=O)N2CCC(C)CC2)CCCCC1	i	-1.05	-5.1	i	i	i	x	x	x
Cc1ccc(C2CC2c2n[nH]c(=S)n2-c2ccc(C)cc2)cc1 (centres undefined)	i	-0.86	-8.1	i	i	i	i	i	i
CCN1CCn2c3c(c4cccc(C)c42)CCCC31 (centres undefined)	i	-2.53	-0.3	i	i	i	x	x	x
C=CCOc1ccc(/C=C2\SC(=S)N(NS(=O)(=O)c3ccccc3)C2=O)cc1	i	3.34	-3.8	i	15*	i	i	i	i
Cc1ccc(C(=O)O)cc1NC(=S)NC(=O)c1ccc(-c2ccccc2)cc1	i	0.07	-7.5	i	i	i	i	i	i
COC(=O)c1cc2c(ccn2-c2ccc(F)cc2)n1Cc1ccc(C#N)cc1	i	0.31	-5.3	i	i	-9.54*	37.5%*	i	31.5%*
COc1ccc(C(=O)NNC(=O)CCCCC(=O)NNC(=O)c2ccc(OC)cc2)cc1	i	0.2	-9.5	i	i	i	x	x	x
COc1ccc(/C=C2\SC(=S)N(C(Cc3ccccc3)C(=O)O)C2=O)cc1 (centres undefined)	i	0.32	-14.9	i	i	i	i	i	i
CC1=C(Nc2ccc(C(=O)O)cc2)C(=O)c2ccccc2C1=O	i	-0.82	0.9	i	i	i	x	x	x
CC[n+]1c(/C=C/N(C)c2ccccc2)n(-c2ccccc2)c2ccc(-c3nc4ccccc4s3)cc21	-9.74*	-6.97*	-30.7	15*	i	-16.5*	89.5%*	78.0%*	76.5%*
COc1ccc(-c2csc3ncnc(N4CCN(S(=O)(=O)c5ccc(Cl)s5)CC4)c23)cc1	i	-1.28	-13.6	i	i	i	x	x	x
CC=Cc1cc(OC)c2c(c1)C(C)C(c1ccc(O)c(OC)c1)O2 (centres undefined)	i	x	x	x	x	x	x	x	x
CCCCCCCCCCCCCCCCn1cc[n+](C)c1	-12.3*!	-3.86	-36.9	10*!	i	-12.5*!	61.5%*	43.5%*	25.5%*
